≈ marks a conversion by molar mass, not a printed value. Calls of active or inactive are those of the source. No cut-off for these calls is given here.
What was measured:
[1] = Solubility in pH 6 MES buffer by dynamic light scattering assay; assay type: physicochemical
How it was run: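 Dynamic light scattering in MES, pH 6.0, with <0.1% DMSO.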

[2] = target: Myc proto-oncogene protein (Homo sapiens) (UniProt P01106); test: Binding affinity to His-tagged Myc (unknown origin) expressed in Escherichia coli BL21 at 10 uM by Bio-FET analysis relative to KJ-Pyr-9
Myc proto-oncogene protein (Homo sapiens), sequence (P01106 whole entry): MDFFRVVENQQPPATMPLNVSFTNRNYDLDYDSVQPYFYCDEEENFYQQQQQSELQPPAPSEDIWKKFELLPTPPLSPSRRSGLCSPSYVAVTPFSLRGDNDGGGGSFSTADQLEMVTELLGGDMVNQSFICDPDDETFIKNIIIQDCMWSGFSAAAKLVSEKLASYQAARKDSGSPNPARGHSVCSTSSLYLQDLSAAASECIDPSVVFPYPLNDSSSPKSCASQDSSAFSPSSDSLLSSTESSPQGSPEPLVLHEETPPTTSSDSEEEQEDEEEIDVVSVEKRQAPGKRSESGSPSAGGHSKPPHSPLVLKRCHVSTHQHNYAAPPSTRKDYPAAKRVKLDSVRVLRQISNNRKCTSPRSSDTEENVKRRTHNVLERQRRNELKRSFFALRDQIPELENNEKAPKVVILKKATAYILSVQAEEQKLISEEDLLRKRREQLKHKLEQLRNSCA
How it was run: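 His-tagged MYC bHLH construct immobilized on a Bio-FET chip. Compounds at 10 μM in 3% DMSO in MES buffer; chip response at 10 μM normalized to a 10 μM reference ligand (saturating, maximal signal) run on each chip.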

c-Myc/Max (Homo sapiens) [3] = target: T1, c-Myc/Max (Homo sapiens) (UniProt P01106+P61244); test: Binding affinity to His-tagged Myc/Max (unknown origin) expressed in Escherichia coli BL21 at 10 uM by Bio-FET analysis
How it was run: (§1)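 Bio-FET chip screening at 10 μM against monomeric MAX (mMAX), MYC-MAX and MAX-MAX dimers. Heterodimers stabilized by a disulfide through a C-terminal cysteine introduced into the MYC bHLH and MAX constructs.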

[4] = target: Protein max (Homo sapiens) (UniProt P61244); test: Binding affinity to His-tagged monomeric Max (unknown origin) expressed in Escherichia coli BL21 at 10 uM by Bio-FET analysis; how it was run: as §1
Protein max (Homo sapiens), sequence (P61244 whole entry): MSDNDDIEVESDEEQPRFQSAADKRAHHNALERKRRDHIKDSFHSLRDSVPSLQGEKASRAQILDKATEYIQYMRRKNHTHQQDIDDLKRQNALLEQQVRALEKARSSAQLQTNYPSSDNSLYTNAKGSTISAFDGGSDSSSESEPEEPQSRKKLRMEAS

[5] = target: Protein max (Homo sapiens) (UniProt P61244); test: Binding affinity to His-tagged dimeric Max (unknown origin) expressed in Escherichia coli BL21 at 10 uM by Bio-FET analysis; how it was run: as §1
c-Myc/Max (Homo sapiens) [6] = target: T1, c-Myc/Max (Homo sapiens); test: Inhibition of biotin-labeled EBOX dsDNA binding to Myc-Max (unknown origin) at 10 uM preincubated for 15 mins followed by test compound-protein mixture addition to biotin-labeled EBOX dsDNA immobilized chip measured over 2.5 mins by SPR analysis; assay type: protein-complex assay
How it was run: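 SPR. Disulfide-stabilized MYC-MAX dimer incubated with compound at 10 μM, then flowed over a DNA chip surface; sensorgram perturbation compared with vehicle control.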

dsDNA = test: Binding affinity to biotin-labeled EBOX dsDNA (unknown origin) at 10 uM measured over 2.5 mins by SPR analysis; assay type: nucleic-acid assay
How it was run: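 SPR check of compound alone flowed over the DNA surface, without protein.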

[7] = Drug metabolism in rat liver microsomes assessed as oxidized furan ion formation by measuring parent compound remaining at 5 uM after 3 mins by LC-MS analysis; assay type: ADME, microsome; conditions: 0.05 h
How it was run: (§2)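 Compounds incubated with rat liver microsomes at 37 °C for the indicated times; mass analysis monitoring the oxidized furan ion; recovery calculated from the AUC of the extracted ion.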

[8] = Drug metabolism in rat liver microsomes assessed as oxidized furan ion formation by measuring parent compound remaining at 5 uM after 7 mins by LC-MS analysis; assay type: ADME, microsome; how it was run: as §2
[9] = Drug metabolism in rat liver microsomes assessed as oxidized furan ion formation by measuring parent compound remaining at 5 uM after 15 mins by LC-MS analysis; assay type: ADME, microsome; conditions: 0.25 h; how it was run: as §2
[10] = Drug metabolism in rat liver microsomes assessed as oxidized furan ion formation by measuring parent compound remaining at 5 uM after 25 mins by LC-MS analysis; assay type: ADME, microsome; how it was run: as §2
[11] = Drug metabolism in rat liver microsomes assessed as oxidized furan ion formation by measuring parent compound remaining at 5 uM after 45 mins by LC-MS analysis; assay type: ADME, microsome; conditions: 0.75 h; how it was run: as §2
[12] = Terminal half life in C57Bl6 mouse at 10 mg/kg, iv by LC-MS analysis; assay type: ADME, organism-based; conditions: in vivo, read-out: beta t1/2 (converted)
How it was run: (§3)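 Pharmacokinetic parameters determined in C57Bl6 mice.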

[13] = AUC (0 to infinity) in C57Bl6 mouse at 10 mg/kg, iv by LC-MS analysis; assay type: ADME, organism-based; design: dose 10 mg/kg, route intravenous, time infinity; conditions: in vivo; how it was run: as §3
Mus musculus = test: AUMC (0 to infinity) in C57Bl6 mouse at 10 mg/kg, iv by LC-MS analysis; assay type: ADME, organism-based; conditions: in vivo; how it was run: as §3
[14] = MRT in C57Bl6 mouse at 10 mg/kg, iv by LC-MS analysis; assay type: ADME, organism-based; conditions: in vivo; how it was run: as §3
[15] = Volume of distribution at steady state in C57Bl6 mouse at 10 mg/kg, iv by LC-MS analysis; assay type: ADME, organism-based; conditions: in vivo; how it was run: as §3
[16] = Clearance in C57Bl6 mouse at 10 mg/kg, iv by LC-MS analysis; assay type: ADME, organism-based; conditions: in vivo; how it was run: as §3
[17] = Terminal half life in rat at 1 mg/kg, iv; assay type: ADME, organism-based; conditions: in vivo, read-out: beta t1/2 (converted)
[18] = AUC (0 to infinity) in rat at 1 mg/kg, iv; assay type: ADME, organism-based; design: dose 1 mg/kg, time infinity, route intravenous; conditions: in vivo
Rattus norvegicus = test: AUMC (0 to infinity) in rat at 1 mg/kg, iv; assay type: ADME, organism-based; conditions: in vivo
[19] = MRT in rat at 1 mg/kg, iv; assay type: ADME, organism-based; conditions: in vivo
[20] = Clearance in rat at 1 mg/kg, iv; assay type: ADME, organism-based; conditions: in vivo

SMILES | solubility [1] | Activity [2] | Activity (c-Myc/Max (Homo sapiens) [3]) | Activity [4] | Activity [5] | inhibition (c-Myc/Max (Homo sapiens) [6]) | Activity (dsDNA) | also measured
NC(=O)c1ccc(-c2cc(-c3ccc([N+](=O)[O-])cc3)nc(-c3ccco3)c2)cc1 | 8 µM (≈ 3.08 µg/mL) |  |  | inactive | inactive |  | inactive | Stability [7]: 49.69%; Stability [8]: 31.47%; Stability [9]: 25.88%; Stability [10]: 20.91%; Stability [11]: 22%; half-life [12]: 1 h; AUC(0-inf) [13]: 1450 ng·h/mL; AUMC (Mus musculus): 1360 ng·h/mL; MRT [14]: 0.94 h; Vd [15]: 6.44 L/kg; clearance [16]: 115 mL/min/kg; half-life [17]: 1.6 h; AUC(0-inf) [18]: 258 ng·h/mL; AUMC (Rattus norvegicus): 427 ng·h/mL; MRT [19]: 1.7 h; clearance [20]: 65 mL/min/kg
N#Cc1ccc(-c2cc(-c3ccc(-c4nnn[nH]4)cc3)cc(-c3ccco3)n2)cc1 | 18 µM (≈ 7.03 µg/mL) | 92% | inactive | inactive | inactive | Active | inactive | 
COc1ccc(-c2cc(-c3ccc(C(N)=O)cc3)nc(-c3ccccc3)n2)cc1 | < 1 µM | 0% | inactive | inactive | inactive | inactive | inactive | 
N#Cc1ccc(-c2cc(-c3ccc(C(N)=O)cc3)nc(-c3cc[n+]([O-])cc3)n2)cc1 | 25 µM (≈ 9.84 µg/mL) | 0% | inactive | inactive | inactive | inactive | inactive | 
N#Cc1ccc(-c2cc(-c3ccc(C(N)=O)cc3)nc(-c3ccco3)n2)cc1 | 8 µM (≈ 2.93 µg/mL) | 66% | inactive | inactive | inactive | Active | inactive | 
CS(=O)(=O)NC(=O)c1ccc(-c2cc(-c3ccc(C#N)cc3)nc(-c3ccco3)c2)cc1 | 32 µM (≈ 14.2 µg/mL) | 76% | inactive | inactive | inactive | Active | inactive | 
c1coc(-c2cc(-c3nccs3)cc(-c3ccc(-c4nccs4)cc3)n2)c1 | < 1 µM | 188% | inactive | inactive | inactive | Active | inactive | 
NC(=O)c1ccc(-c2cc(-c3ccc(-c4nccs4)cc3)nc(-c3ccco3)c2)cc1 |  | 97% | inactive | inactive | inactive | Active | inactive | Stability [7]: 84.31%; Stability [8]: 80.8%; Stability [9]: 74.39%; Stability [10]: 67.5%; Stability [11]: 62.23%; AUC(0-inf) [13]: 44000 ng·h/mL; AUMC (Mus musculus): 190000 ng·h/mL; MRT [14]: 4.3 h; clearance [16]: 3.8 mL/min/kg

Continued, in another order:

solubility [1] | Activity [2] | Activity (c-Myc/Max (Homo sapiens) [3]) | Activity [4] | Activity [5] | inhibition (c-Myc/Max (Homo sapiens) [6]) | Activity (dsDNA) | SMILES | also measured
250 µM (≈ 91.6 µg/mL) | 0% | inactive | inactive | inactive | inactive | inactive | N#Cc1ccc(-c2cc(-c3ccc(C(N)=O)cc3)cc(-c3cnco3)n2)cc1 | 
64 µM (≈ 24.5 µg/mL) | 79% | inactive | inactive | inactive | Active | inactive | N#Cc1ccc(-c2cc(-c3ccc(C(N)=O)cc3)cc(-c3cncs3)n2)cc1 | 
32 µM (≈ 12.2 µg/mL) | 55% | inactive | inactive | inactive | Active | inactive | Cn1nncc1-c1cc(-c2ccc(C(N)=O)cc2)cc(-c2ccc(C#N)cc2)n1 | 
500 µM (≈ 190 µg/mL) | 0% | inactive | inactive | inactive | inactive | inactive | N#Cc1ccc(-c2cc(-c3ccc(C(=O)NN)cc3)cc(-c3ccco3)n2)cc1 | 
15 µM (≈ 6.11 µg/mL) | 154% | inactive | inactive | inactive | Active | inactive | NC(=O)c1ccc(-c2cc(-c3ccc(-c4cnco4)cc3)nc(-c3ccco3)c2)cc1 | 
8 µM (≈ 3.04 µg/mL) | 41% | inactive | inactive | inactive | Active | inactive | Cn1ccnc1-c1cc(-c2ccc(C(N)=O)cc2)cc(-c2ccc(C#N)cc2)n1 | 
10 µM (≈ 3.65 µg/mL) | 106% | inactive | inactive | inactive | Active | inactive | N#Cc1ccc(-c2cc(-c3ccc(C(N)=O)cc3)cc(-c3ccco3)n2)cc1 | 
2 µM (≈ 0.787 µg/mL) | 0% | inactive | inactive | inactive | inactive | inactive | N#Cc1ccc(-c2cc(-c3ccc(C(N)=O)cc3)cc(-c3cccc(F)c3)n2)cc1 | 
25 µM (≈ 9.49 µg/mL) | 3.2% | inactive | inactive | inactive | Active | inactive | CNC(=O)c1ccc(-c2cc(-c3ccc(C#N)cc3)nc(-c3ccco3)c2)cc1 | 

From ChEMBL document CHEMBL4229470, “Synthetic molecules for disruption of the MYC protein-protein interface” (Bioorg Med Chem, 2018)
